The target in experiment [1] is T1, Kappa-type opioid receptor (Homo sapiens, UniProt P41145). The experiment can be described thus: Displacement of [3H]U69,593 from human kappa opioid receptor expressed in CHO cells. The format is cell-based.
Experiment [2] addresses Delta-type opioid receptor (Homo sapiens, UniProt P41143). The experiment can be described thus: Displacement of [3H]naltrindole from human delta opioid receptor expressed in CHO cells. The format is cell-based.
For experiment [3], the target named is T2, Mu-type opioid receptor (Homo sapiens, UniProt P35372). The experiment can be described thus: Displacement of [3H]DAMGO from human mu opioid receptor expressed in CHO cells. The experiment is classed as cell-based. A general note: Loss of bound radioactivity is the signal in a displacement assay; it reports binding, not function.
Experiment [4] has as its target T2, Mu-type opioid receptor. The experiment can be described thus: Activity at human mu opioid receptor expressed in CHO cells assessed as stimulation of [35S]GTPgammaS binding relative to basal level. The experiment is classed as functional, cell-based. In a few lines: (§1)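 Twelve compound concentrations were incubated with CHO membranes (κ 15 μg, μ 7.5 μg) and 0.080 nM [35S]GTPγS for 60 min at 30°C. Nonspecific binding was defined with 10 μM GTPγS. Samples were filtered and counted. Emax was taken with basal set at 0%, with EC50. Mean ± SEM, ≥3 experiments in triplicate.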
(GTPγS is a poorly hydrolysed GTP analogue; its binding reports G protein activation.)

Experiment [5] has as its target T1, Kappa-type opioid receptor. The experiment can be described thus: Antagonist activity at human kappa opioid receptor expressed in CHO cells assessed as inhibition of U50,488-stimulated [35S]GTPgammaS binding. The format is functional, cell-based. In a few lines: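 κ-receptor CHO membranes were incubated with compound in the presence of 100 nM U50,488 in a [35S]GTPγS binding assay.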

The target in experiment [6] is T2, Mu-type opioid receptor. The experiment can be described thus: Antagonist activity at human mu opioid receptor expressed in CHO cells assessed as inhibition of DAMGO-stimulated [35S]GTPgammaS binding. The experiment is classed as functional, cell-based.
Experiment [7] addresses T1, Kappa-type opioid receptor. The experiment can be described thus: Activity at human kappa opioid receptor expressed in CHO cells assessed as stimulation of [35S]GTPgammaS binding relative to basal level. The experiment is classed as functional, cell-based. In a few lines:
as §1

For experiment [8], the target named is T1, Kappa-type opioid receptor. The experiment can be described thus: Activity at human kappa opioid receptor expressed in CHO cells assessed as stimulation of [35S]GTPgammaS binding. The experiment is classed as functional, cell-based. In a few lines: as §1

Each structure is given as a SMILES string. Active and inactive are the calls of the source. The rule behind the calls is not given here. Bounds are passed on as bounds.

T2 sequence (P35372 whole entry): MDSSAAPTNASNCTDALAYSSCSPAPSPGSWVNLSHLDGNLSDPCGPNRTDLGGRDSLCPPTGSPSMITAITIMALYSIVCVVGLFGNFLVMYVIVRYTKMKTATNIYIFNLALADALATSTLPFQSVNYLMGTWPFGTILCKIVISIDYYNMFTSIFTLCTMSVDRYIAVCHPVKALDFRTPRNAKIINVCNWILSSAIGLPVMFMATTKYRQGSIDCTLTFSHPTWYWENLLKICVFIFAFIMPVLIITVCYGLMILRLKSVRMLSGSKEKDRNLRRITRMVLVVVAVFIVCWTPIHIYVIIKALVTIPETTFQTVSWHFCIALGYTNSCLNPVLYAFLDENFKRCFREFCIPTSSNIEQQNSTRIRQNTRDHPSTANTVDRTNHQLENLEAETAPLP
T1 sequence (P41145 whole entry): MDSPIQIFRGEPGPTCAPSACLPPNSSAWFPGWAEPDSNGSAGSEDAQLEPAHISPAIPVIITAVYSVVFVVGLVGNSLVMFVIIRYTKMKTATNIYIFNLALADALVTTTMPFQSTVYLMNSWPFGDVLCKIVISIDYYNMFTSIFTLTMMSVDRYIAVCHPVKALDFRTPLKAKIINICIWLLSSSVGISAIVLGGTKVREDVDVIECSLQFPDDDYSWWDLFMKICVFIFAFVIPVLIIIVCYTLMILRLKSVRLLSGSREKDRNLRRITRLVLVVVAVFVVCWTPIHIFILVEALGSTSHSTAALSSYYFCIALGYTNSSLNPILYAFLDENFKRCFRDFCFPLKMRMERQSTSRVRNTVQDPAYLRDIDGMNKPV
Chain of Delta-type opioid receptor (P41143 whole entry): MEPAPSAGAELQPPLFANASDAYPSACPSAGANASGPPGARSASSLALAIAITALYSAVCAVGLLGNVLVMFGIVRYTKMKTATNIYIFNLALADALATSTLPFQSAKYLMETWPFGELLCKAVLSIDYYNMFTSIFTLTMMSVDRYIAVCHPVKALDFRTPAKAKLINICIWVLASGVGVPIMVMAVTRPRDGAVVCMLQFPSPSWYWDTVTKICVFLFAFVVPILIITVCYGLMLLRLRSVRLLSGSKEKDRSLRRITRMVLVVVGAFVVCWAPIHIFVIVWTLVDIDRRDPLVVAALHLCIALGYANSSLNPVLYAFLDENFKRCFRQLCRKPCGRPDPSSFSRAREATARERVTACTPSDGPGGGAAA

What is called Ki is a dissociation constant, usually derived from enzyme kinetics or from competition with a known ligand. A lower Ki goes with higher affinity. Consider `C[C@H]1C2Cc3cc4ncnc(NCCc5ccc(-c6ccccc6)cc5)c4cc3[C@@]1(C)CCN2CC1CC1` (mixture of isomers), for which the Ki amounted to 0.14 µM in experiment [1], 0.41 µM in experiment [2] and 0.028 µM at Mu-type opioid receptor [3].

Regarding `C[C@H]1C2Cc3cc4ncnc(NCc5ccccc5)c4cc3[C@@]1(C)CCN2CC1CC1` (mixture of isomers), the figures for the Ki (in experiment [1]; in experiment [2]; at Mu-type opioid receptor [3]) were 0.048 µM, 1 µM and 0.088 µM, respectively.

`C[C@H]1C2Cc3ccc4c(NCCc5ccc(-c6ccccc6)cc5)ncnc4c3[C@@]1(C)CCN2CC1CC1` (mixture of isomers): the values for the Ki (in experiment [1]; in experiment [2]; on Mu-type opioid receptor [3]) were 0.0086 µM, 0.052 µM and 0.0069 µM, respectively.

Usually Emax stands for the size of the effect at its maximum, as opposed to the concentration needed. By IC50 is commonly meant the concentration that inhibits the measured activity by half. Take `C[C@H]1C2Cc3ccc4c(N)ncnc4c3[C@@]1(C)CCN2CC1CC1` (mixture of isomers): the Emax on Mu-type opioid receptor [4] was found to be 0.64%; in experiment [7] it was 6.3%. Besides, the Ki turned out to be 0.001 µM in experiment [1], 0.12 µM in experiment [2] and 0.00055 µM on Mu-type opioid receptor [3]. Also, the IC50 in experiment [5] is 1.3 µM; at Mu-type opioid receptor [6] it was 0.028 µM. Besides, the Imax in experiment [5] is 75%; on Mu-type opioid receptor [6] it was 88%.

The EC50 is the concentration at which the effect is half-maximal. Turning to `C[C@H]1C2Cc3cc4cc[nH]c(=O)c4cc3[C@@]1(C)CCN2CC1CC1` (mixture of isomers), the values for the maximal effect (Emax) (at Mu-type opioid receptor [4]; in experiment [7]) were 27% and 91%, respectively. For the same compound, the Ki came out at 0.00074 µM in experiment [1], 0.074 µM in experiment [2] and 0.0055 µM on Mu-type opioid receptor [3]. In addition, the EC50 in experiment [8] turned out to be 0.06 µM. Also, the result in experiment [5] was inactive. Besides, at Mu-type opioid receptor [6], the IC50 is 0.85 µM. Moreover, at Mu-type opioid receptor [6], the Imax is 69%.

In the case of `C[C@H]1C2Cc3cc([N+](=O)[O-])c(O)cc3[C@@]1(C)CCN2CC1CC1` (mixture of isomers), the values for the Ki (in experiment [1]; in experiment [2]; at Mu-type opioid receptor [3]) were 0.58 µM, more than 10 µM and 3.8 µM, respectively.

Turning to `C[C@H]1C2Cc3ccc(C(N)=O)c([N+](=O)[O-])c3[C@@]1(C)CCN2CC1CC1` (mixture of isomers), the values for the Ki (in experiment [1]; in experiment [2]; at Mu-type opioid receptor [3]) were 0.034 µM, 0.22 µM and 0.02 µM, respectively.

For the compound `C[C@H]1C2Cc3cc([N+](=O)[O-])c(C(N)=O)cc3[C@@]1(C)CCN2CC1CC1` (mixture of isomers), the Ki in experiment [1] is 0.11 µM; in experiment [2], 0.73 µM; at Mu-type opioid receptor [3], 0.63 µM.

As for `C[C@H]1C2Cc3cc4ncnc(N)c4cc3[C@@]1(C)CCN2CC1CC1` (mixture of isomers), the figures for the Ki (in experiment [1]; in experiment [2]; at Mu-type opioid receptor [3]) were 0.56 µM, more than 10 µM and 0.89 µM, respectively.

On to `C[C@H]1C2Cc3ccc(O)c([N+](=O)[O-])c3[C@@]1(C)CCN2CC1CC1` (mixture of isomers), for which the Ki in experiment [1] was found to be 0.0032 µM; in experiment [2] it was 1.9 µM; at Mu-type opioid receptor [3], 0.032 µM.

As for `C[C@H]1C2Cc3ccc4c(NCc5ccccc5)ncnc4c3[C@@]1(C)CCN2CC1CC1` (mixture of isomers), the results for the inhibition constant Ki (in experiment [1]; in experiment [2]; at Mu-type opioid receptor [3]) were 0.24 µM, 1.5 µM and 0.044 µM, respectively.

Take `C[C@H]1C2Cc3ccc(C(N)=O)c(N)c3[C@@]1(C)CCN2CC1CC1` (mixture of isomers): the figures for the maximal effect (Emax) (on Mu-type opioid receptor [4]; in experiment [7]) were 4.6% and 38%, respectively. Moreover, the Ki in experiment [1] came to 0.0007 µM; in experiment [2], 0.035 µM; on Mu-type opioid receptor [3] it was 0.00055 µM. The EC50 in experiment [8] was 0.015 µM. The result in experiment [5] was inactive. Further, the IC50 on Mu-type opioid receptor [6] was 0.031 µM. For the same compound, the Imax at Mu-type opioid receptor [6] was found to be 93%.
